Source: PubChem BioAssay
A selection: hits, their analogues and other compounds. The true share with any hit is near 1.3%.
GSIS activator: primary screen for activators of insulin secretion dependent on glucose, INS-1E cells, GLuc reporter luminescence. INS-1E GLuc reporter insulin secretion, 2-3 h. activation, % at 16.6 µM. 370,000 compounds, 0.61% hits. AID 743287;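 active means lowest replicate activation of at least 40%, so every replicate reaches that level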;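 further: 0% = median of neutral control wells and 100% = median of IBMX positive control wells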
RAD52 inh: inhibitors of human RAD52 DNA annealing | recombinant RAD52 DNA annealing, FRET fluorescence | inhibition, % at 18.7 µM | 360,000 compounds, 0.46% hits | AID 651710;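 active means every replicate showing at least 50% inhibition; inconclusive means mean inhibition at least 50% but not in every replicate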
RAD54 inh: RAD54 (human) branch migration inhibition | Q92698 | AID 602329 | inhibition, % at 10.4 µM | RAD54 Holliday junction branch migration, FAM/BHQ fluorescence | 360,000 compounds, 0.14% hits;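 active means mean normalized replicate activity at least 40 and at least half of replicates scoring 40 or more; inconclusive means only one of the two criteria met; inactive means mean below 40 and under half of replicates reaching 40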;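 further: 0% = median of neutral control wells and 100% = median of positive control wells; inhibitors cause a drop in the FAM fluorescence signal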
Target sequence (Q92698 whole entry, looked up): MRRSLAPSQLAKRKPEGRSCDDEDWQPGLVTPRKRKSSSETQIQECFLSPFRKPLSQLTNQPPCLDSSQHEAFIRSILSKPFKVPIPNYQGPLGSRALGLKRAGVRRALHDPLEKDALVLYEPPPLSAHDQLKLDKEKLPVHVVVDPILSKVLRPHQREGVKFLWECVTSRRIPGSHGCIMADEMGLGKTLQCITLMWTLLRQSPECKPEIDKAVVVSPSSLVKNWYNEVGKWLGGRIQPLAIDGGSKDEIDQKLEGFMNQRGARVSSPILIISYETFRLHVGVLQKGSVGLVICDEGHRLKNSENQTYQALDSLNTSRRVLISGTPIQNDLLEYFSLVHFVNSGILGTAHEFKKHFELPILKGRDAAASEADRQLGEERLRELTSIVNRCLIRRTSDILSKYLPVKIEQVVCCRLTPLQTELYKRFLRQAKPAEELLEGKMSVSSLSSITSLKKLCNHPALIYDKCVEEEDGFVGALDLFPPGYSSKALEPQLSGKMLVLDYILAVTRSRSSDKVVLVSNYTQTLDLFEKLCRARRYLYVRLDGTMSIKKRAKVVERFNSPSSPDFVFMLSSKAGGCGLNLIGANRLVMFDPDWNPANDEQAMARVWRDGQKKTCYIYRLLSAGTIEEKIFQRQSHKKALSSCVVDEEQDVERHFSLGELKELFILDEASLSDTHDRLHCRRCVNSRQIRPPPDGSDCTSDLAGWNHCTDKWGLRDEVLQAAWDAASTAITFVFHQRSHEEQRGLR
MLL AF4-AF9 inh: inhibitors of human MLL-AF4/AF9 interaction | P42568 | AlphaScreen, biotin-AF4 peptide binding to FLAG-AF9 | inhibition, % at 10 µM | 350,000 compounds, 0.47% hits | AID 651704;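 active means every replicate reaching a set inhibition limit, whatever the replicate mean, cut at about 25% in these data; inconclusive means mean inhibition reaches that limit but some replicates miss it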;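 further: 0% = plate neutral control median and 100% = total signal loss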
S100A4 inh HTS: inhibitors of human S100A4 binding to myosin IIA peptide | P26447 | S100A4/TAMRA-MyoIIA peptide fluorescence polarization | inhibition, % at 10.7 µM | 360,000 compounds, 0.14% hits | AID 652163;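 active means mean inhibition of at least 70% across replicates, with every replicate also reaching that level; inconclusive means mean inhibition reaches 70% but some replicates fall short; inactive means mean inhibition below 70%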
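assay system = human S100A4 monomer with TAMRA-labelled myosin IIA peptide | also added = labelled myosin peptide probe, 5 nM | incubation = 5 min between mix addition and reading | control set = DMSO and TFP controls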
Rad54 DNA ctr: DNA binding artifact in Rad54 counter-screen; AC50, µM (top dose mostly 35 µM), inactives show top-dose activity change, negative = DNA binding; 460 compounds, 8% hits; AID 651673; shares compounds with RAD54 inh; Acridine orange-DNA displacement, fluorescence polarization, 20 min;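 active means signal drop giving an AC50 within twice the top valid tested concentration of each sample, actives reach about 35 µM in these data; inactive means activity opposite to expected, plus the rest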;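 further: polarization loss reports compound binding to salmon sperm DNA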
AlphaScreen intf: AlphaScreen signal interference counter-screen hit; shares compounds with MLL AF4-AF9 inh; AC50, µM (highest dose often 12 µM), for the others: top-dose activity change, negative = inhibition; signal luminescence; 530 compounds, 45% hits; cut-off not given, nearly all actives have AC50 up to about 14 µM
DNA binder FP: DNA binding artifact in RAD52 counter-screen | AC50, µM | Salmon sperm DNA/acridine orange FP displacement | 1,000 compounds, 8% hits | shares compounds with RAD52 inh;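 active means fitted half-maximal concentration for signal loss at or below twice the highest dose tested, in every separate run, actives reach about 64 µM in these data; inconclusive means runs disagree, or flat partial signal loss, or poor fit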
* marks the source's active call; other numbers are inactive results; i = inactive; ? = inconclusive; · = not tested or not shown.

SMILES | GSIS activator | RAD52 inh | RAD54 inh | MLL AF4-AF9 inh | S100A4 inh HTS | AlphaScreen intf | others
CN(C)c1ccc(CNCCC(Cc2ccccc2)c2ccco2)cc1 (centres undefined) | -12 | -16 | 7 | 49* | -9 | 10µM*
CN1CCN(C(c2ccccn2)c2cc(Cl)c3cccnc3c2O)CC1 (centres undefined) | -8 | -19 | · | 39* | 2 | -7%
CCOC(=O)c1c(C)oc2ccc(O)c(CN(C)C)c12 | · | · | -2 | · | · | ·
C[C@H](CO)N1C[C@H](C)[C@@H](CN(C)Cc2cncnc2)Oc2ncc(C#CC3(O)CCCC3)cc2C1=O | 8 | 10 | 1 | -4 | 0 | ·
CCN(CC)CCNC(=O)c1ccc(NC(=O)c2cccc(S(=O)(=O)N3c4ccccc4CC3C)c2)cc1 (centres undefined) | -11 | 41 | 10 | 31* | 1 | -4%
Oc1c(C(c2ccc(Cl)cc2)N2CCCC2)cc(Cl)c2cccnc12 (centres undefined) | 10 | -20 | · | 56* | -3 | -44%
C[C@@H]1CN([C@H](C)CO)C(=O)Cc2cc(NS(C)(=O)=O)ccc2O[C@@H]1CN(C)S(=O)(=O)c1ccccc1 | 7 | 10 | 4 | -1 | 4 | ·
Cc1noc(C)c1S(=O)(=O)Nc1ccc2c(c1)C(=O)N([C@@H](C)CO)C[C@H](C)[C@H](CN(C)Cc1ccccc1)OCCCC[C@H](C)O2 | -8 | 0 | 1 | 3 | 2 | ·
CCOC(=O)c1c(NC(=O)c2ccc(S(=O)(=O)N3CCOCC3)cc2)sc2c1CCN(C)C2 | -5 | 59* | 89* | 14 | -5 | · | Rad54 DNA ctr=-7%;DNA binder FP=i
O=[N+]([O-])c1cc(/C=N/Nc2nc3ccccc3[nH]2)c(O)cc1O | -72 | -14 | · | 41* | 3 | 1.6µM*
COc1ccc(CNC(=O)CCc2c[nH]c3ccccc23)cc1 | 14 | -9 | -10 | 1 | 5 | ·
C[C@@H](NC(=O)C[C@@H]1C[C@H]2c3cc(NC(=O)Nc4ccccc4F)ccc3O[C@H]2[C@H](CO)O1)c1ccccc1 | 12 | -6 | 3 | 0 | -2 | ·
C/C=C/c1ccc2c(c1)O[C@H](CN(C)C(=O)c1ccc(F)cc1)[C@@H](C)CN([C@@H](C)CO)S2(=O)=O | -3 | 14 | -5 | -1 | -7 | ·
Cc1cc(Br)ccc1OCCCCNC(C)(C)C | · | · | 0 | · | · | ·
Cc1[nH]c2ccccc2c1C(C#N)(C#N)C1C(=O)c2ccccc2C1=O | -46 | -12 | 0 | 65* | 2 | 2µM*
COCC(=O)N1CC2(CN(Cc3ccccc3Cl)C2)c2c([nH]c3cc(OC)ccc23)[C@@H]1CO | -8 | · | · | 2 | · | ·
COc1ccc(CNC(=O)CCS(=O)(=O)c2ccc3c(c2)NC(=O)C(C)S3)cc1 (centres undefined) | 9 | -72 | 5 | -4 | -7 | ·
Cc1ccc(Cc2c(-c3ccc(Cl)cc3)nc3cc(C)c(Br)c(C)n23)cc1 | · | -11 | -6 | 1 | -2 | ·
Fc1ccc([C@@H]2CCNC[C@H]2COc2ccc3c(c2)OCO3)cc1 | · | 14 | 24 | 34* | 0 | -28%
O=C(NCC1CC1)[C@H]1[C@H](CO)[C@H]2Cn3c(ccc(-c4cccc(F)c4)c3=O)[C@H]2N1CC1CCCC1 | -19 | 15 | -4 | 4 | 58 | ·
O=C(CN1CCCC1)N/N=C/c1c(O)ccc2ccccc12 | -8 | -34 | 17 | 38* | -3 | 5.7µM*
CNC(=S)N1N=C(c2ccc(C)cc2)CC1c1ccc(N(C)C)cc1 (centres undefined) | · | -26 | -5 | 31* | -4 | -27%
COc1cc(N=Nc2ccccc2C(=O)O)ccc1O | -18 | -43 | -12 | 4 | -36 | ·
COc1ccc(-n2c(-c3ccc(Cl)cc3)c[n+]3c2CCc2ccccc2-3)cc1 | -40 | 21 | · | 3 | -1 | ·
CN(C)c1ccc(C=c2c3ccccc3n3c2cc(-c2ccccc2)[n+]3C)cc1 | · | -12 | · | 43* | 34 | 4.4µM*
SMILES | GSIS activator | RAD52 inh | RAD54 inh | MLL AF4-AF9 inh | S100A4 inh HTS | AlphaScreen intf | others
O=C(NC1CCCCC1)C(c1cccs1)N(CCCN1CCOCC1)C(=O)c1ccc(-c2ccccc2)[nH]1 (centres undefined) | -24 | -17 | · | 31* | -8 | -17%
CCc1cc(-c2n[nH]c(C)c2-c2nc3ccccc3n2C)c(O)cc1O | 5 | 4 | 0 | 2 | 2 | ·
CCN(CC)c1ccc(/C=C/c2ccc3ccc(OC)cc3[n+]2CC)cc1 | -93 | -34 | -3 | 59* | 100* | 5.2µM*
CN(C)c1ccc(NC2=C(Cl)C(=O)c3ccccc3C2=O)cc1 | -9 | 0 | 6 | 64* | -1 | 1.9µM*
COc1cccc(S(=O)(=O)N[C@H]2C=C[C@H](CC(=O)NCc3ccc(Cl)cc3)O[C@H]2CO)c1 | -9 | 6 | · | -5 | 1 | ·
CC[n+]1c(/C=C/c2ccc(N(C)C)cc2)ccc2ccccc21 | -36 | 20 | · | 50* | -23 | 5.8µM*
COc1ccc2c3c(n(C)c2c1)[C@@H](CO)NCC31CN(Cc2ccccc2F)C1 | 12 | · | · | · | · | ·
Cc1[nH]n(-c2ccccc2)c(=O)c1N=Nc1c(O)cc(S(=O)(=O)N(C)C)c2ccccc12 | · | -10 | -22 | 50* | 1 | 9%
CC(=O)c1cccc2c(O)c(C3=Nc4ccccc4C3=O)[nH]c12 | · | · | -5 | 40* | -12 | 3.5µM*
NC(N)=NCCCS(=O)(=O)Nc1ccc(Nc2c3ccccc3nc3cc([N+](=O)[O-])ccc23)cc1 | 1 | 5 | · | 78* | -5 | 5.6µM*
Cc1noc(C)c1NC(=O)NCC[C@H]1CC[C@H](NC(=O)Cc2cccnc2)[C@H](CO)O1 | 7 | -8 | -4 | 1 | 13 | ·
Oc1ccc(Nc2nc(N3CCCC3)c3ccccc3n2)cc1 | · | 67* | 60* | · | 4 | · | Rad54 DNA ctr=i;DNA binder FP=i
CN1CCN(C(c2ccc(C(F)(F)F)cc2)c2ccc3cccnc3c2O)CC1 (centres undefined) | -40 | 13 | · | 85* | -21 | 2.4µM*
CN(C)c1ccc(NC(=O)C[n+]2ccccc2)cc1 | -8 | 45 | -20 | 14 | 3 | · | DNA binder FP=i
COc1cc(OC)c2c(-c3ccccc3)cc(=O)oc2c1C(CCN1CCN(c2ccccc2)CC1)c1ccc(N(C)C)cc1 (centres undefined) | 0 | -18 | 0 | 18 | -3 | ·
